This note sets out measurements from ChEMBL document CHEMBL1141149, “Novel fluorinated prodrugs for activation by carboxypeptidase G2 showing good in vivo antitumor activity in gene-directed enzyme prodrug therapy” (J Med Chem, 2005).

Data set [1] in a line: Chemical half life period as substrates of CPG2 was determined. The format is ADME. The procedure, abridged: (§1)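 Compounds diluted from 10 mM DMSO stocks to 100 μM final in CPG2 assay buffer (100 mM Tris-HCl pH 7.3, 260 μM ZnCl2), no enzyme. Remaining parent measured over time by repeat isocratic reverse-phase HPLC injections (10 mM ammonium acetate pH 5.0/methanol), UV at λmax. Half-life from one-phase exponential decay fit (max 1, min 0).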

Data set [2] can be described thus: Cytotoxicity aganist MDA MB361 cell line MDA MB 361 expressing stCPG2(Q)3 done for 1 hr with compound dissolved in DMSO. The format is functional, cell-based. The conditions noted are these: Homo sapiens, MDA-MB-361, 1 h. In outline: (§2)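 Stably transfected MDA MB 361 lines (β-gal, cytoplasmic CPG2, or surface-tethered stCPG2(Q)3) in DMEM/10% FBS, confluent 6-well monolayers. Prodrug series 1 h, then equal concentration fresh solution added, 20 h more. Cells reseeded 2×10^3/well, grown 5 days; SRB staining, A540. IC50 by four-parameter logistic fit of % control growth.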

For data set [3], the target named is T1, Carboxypeptidase G2 (Pseudomonas aeruginosa (strain ATCC 15692 / PAO1 / 1C / PRS 101 / LMG12228)) (UniProt Q9I056).
T1 sequence (whole entry): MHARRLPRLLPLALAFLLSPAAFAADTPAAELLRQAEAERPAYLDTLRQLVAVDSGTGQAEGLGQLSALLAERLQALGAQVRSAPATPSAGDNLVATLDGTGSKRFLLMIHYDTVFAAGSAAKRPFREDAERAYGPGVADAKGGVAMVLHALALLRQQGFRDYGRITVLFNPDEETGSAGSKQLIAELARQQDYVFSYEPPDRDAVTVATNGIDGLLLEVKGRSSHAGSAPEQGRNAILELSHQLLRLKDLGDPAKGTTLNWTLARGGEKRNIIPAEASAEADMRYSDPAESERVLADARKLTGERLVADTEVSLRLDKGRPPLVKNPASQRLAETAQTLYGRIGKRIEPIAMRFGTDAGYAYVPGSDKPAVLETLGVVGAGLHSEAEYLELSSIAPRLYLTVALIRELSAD
In words: Kcat against carboxypeptidase G2 in inhibitory kinetic assay. In outline:
(§3)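 Prodrug 0.2–50 μM (25 concentrations) in CPG2 assay buffer (100 mM Tris-HCl pH 7.3, 260 μM ZnCl2) at 37 °C, ±50 mU CPG2. Absorbance change at wavelength of maximal prodrug/drug difference followed 1 min, non-enzymic change subtracted, converted to substrate loss. Km and kcat from Michaelis–Menten nonlinear fit.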

Data set [4] can be described thus: Cytotoxicity against MDA MB361 cell line MDA MB 361 expressing beta-galactosidase done for 1 h with compound dissolved in DMSO. The format is functional, cell-based. The conditions noted are these: Homo sapiens, MDA-MB-361, 1 h. The procedure, abridged: as §2
The nature of data set [5]: Cytotoxicity aganist MDA MB361 cell line MDA MB 361 expressing carboxypeptidase G2 done for 1 hr with compound dissolved in DMSO. The class given is functional, cell-based. To be noted: Homo sapiens, MDA-MB-361, 1 h. In outline: as §2
A short description of data set [6]: Ratio of IC50 of LacZ cell line to CPG2-expressing cell line. The format is functional, Homo sapiens. The procedure, abridged: (§4)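 Selectivity ratio: IC50 in β-gal (LacZ) control MDA MB 361 cells divided by IC50 in CPG2- or stCPG2(Q)3-expressing cells, both from 1 h + 20 h exposure, 5-day regrowth SRB assay.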
The nature of data set [7]: Half life period was determined. The class given is ADME. The conditions noted are these: rat. The procedure, abridged: as §1
A short description of data set [8]: Ratio of IC50 of LacZ cell line to stCPG2(Q)3-expressing cell line. The format is functional, Homo sapiens. In outline: as §4
Compound in data set [9]: O=C(O)CC[C@H](NC(=O)c1cc(F)c(N(CCBr)CCBr)c(F)c1F)C(=O)O
In words: (§5) Km against carboxypeptidase G2 in inhibitory kinetic assay. The conditions noted are these: Pseudomonas. The procedure, abridged: as §3

Compound in data set [10]: O=C(O)CC[C@H](NC(=O)c1cc(F)c(N(CCCl)CCCl)c(F)c1F)C(=O)O
Described as §5. The conditions noted are these: Pseudomonas. In outline: as §3

Compound in data set [11]: O=C(O)CC[C@H](NC(=O)c1cc(F)c(N(CCCl)CCCl)c(F)c1)C(=O)O
Described as §5. To be noted: Pseudomonas. In outline: as §3

Compound in data set [12]: O=C(O)CC[C@H](NC(=O)c1cc(F)c(N(CCBr)CCBr)c(F)c1)C(=O)O
Described as §5. To be noted: Pseudomonas. The procedure, abridged: as §3

Compound in data set [13]: CS(=O)(=O)OCCN(CCCl)c1ccc(C(=O)N[C@@H](CCC(=O)O)C(=O)O)cc1
The data set is described as §5. To be noted: Pseudomonas. In outline: as §3

Compound in data set [14]: O=C(O)CC[C@H](NC(=O)c1cc(F)c(N(CCI)CCI)c(F)c1F)C(=O)O
The description is as §5. The conditions noted are these: Pseudomonas. In outline: as §3

Compound in data set [15]: O=C(O)CC[C@H](NC(=O)c1cc(F)c(N(CCI)CCI)c(F)c1)C(=O)O
Described as §5. To be noted: Pseudomonas. In outline:
as §3

For the molecule `CS(=O)(=O)OCCN(CCCl)c1ccc(C(=O)O)cc1`, the half-life in data set [1] worked out at 0.5 h.
Molecule `O=C(O)CC[C@H](NC(=O)c1c(F)c(F)c(N(CCCl)CCCl)c(F)c1F)C(=O)O` showed a half-life in data set [1] of 82.3 h. In addition, the 50% inhibitory concentration (IC50) in [2], in data set [4] and in data set [5] was greater than 4000 µM in each case. For the same molecule, in [3], the K cat is 0 1/S.
Take `O=C(O)CC[C@H](NC(=O)c1cc(F)c(N(CCI)CCI)c(F)c1)C(=O)O`: the results for the half-life in data set [1] and in [7] were 0.15 h and less than 0.0833 h, respectively. For the same molecule, the IC50 was found to be 26 µM in data set [2], 3300 µM in data set [4] and 39 µM in [5]. For the same molecule, in data set [3], the K cat is 1150 1/S. The Differential in data set [6] is recorded as 86; in data set [8] it was 127.
With `O=C(O)CC[C@H](NC(=O)c1cc(F)c(N(CCCl)CCCl)c(F)c1)C(=O)O`, the half-life was 4.9 h in data set [1] and 1.5 h in [7]. For the same molecule, the half-inhibitory concentration (IC50) in data set [2] is 26 µM; in [4], greater than 4000 µM; in [5], 42 µM. Also, in data set [3], the K cat was 732 1/S. Further, the results for the Differential in data set [6] and in data set [8] were greater than 95 and greater than 150, respectively.
Consider `CS(=O)(=O)OCCN(CCCl)c1ccc(C(=O)N[C@@H](CCC(=O)O)C(=O)O)cc1`, for which the values for the IC50 in data set [2], in [4] and in data set [5] were 165 µM, 3130 µM and 1880 µM, respectively. In addition, the K cat in data set [3] is 583 1/S. Also, the Differential in [8] amounted to 19.
In turn, `O=C(O)CC[C@H](NC(=O)c1c(F)c(F)c(N(CCI)CCI)c(F)c1F)C(=O)O` came in with a half-life in [1] of 2 h. Besides, the IC50 in data set [2], in data set [4] and in data set [5] was greater than 4000 µM throughout. Further, the K cat in data set [3] is 0 1/S.
Turning to `O=C(O)CC[C@H](NC(=O)c1cc(F)c(N(CCI)CCI)c(F)c1F)C(=O)O`, the half-life in [1] worked out at 0.622 h; in data set [7], 6 h. Besides, the half-inhibitory concentration (IC50) in [2] is 173 µM; in data set [4], greater than 4000 µM; in data set [5], 671 µM. Further, the K cat in data set [3] is 220 1/S. The Differential is given as greater than 6 in [6] and greater than 23 in [8].
Consider `O=C(O)CC[C@H](NC(=O)c1cc(F)c(N(CCBr)CCBr)c(F)c1F)C(=O)O`, for which the half-life came out at 0.382 h in data set [1] and 0.15 h in [7]. Further, the IC50 in data set [2] is 50 µM; in [4], greater than 4000 µM; in data set [5] it was 82 µM. Further, the K cat in data set [3] was 825 1/S. The Differential in data set [6] was greater than 49; in data set [8], greater than 80.
Consider `O=C(O)CC[C@H](NC(=O)c1cc(F)c(N(CCCl)CCCl)c(F)c1F)C(=O)O`, for which the results for the half-life in [1] and in data set [7] were 21.7 h and 6 h, respectively. Also, the half-inhibitory concentration (IC50) is 46 µM in data set [2], greater than 4000 µM in [4] and 73 µM in data set [5]. In addition, the K cat in data set [3] is 1150 1/S. Further, the values for the Differential in data set [6] and in [8] were greater than 55 and greater than 87, respectively.
As to `O=C(O)CC[C@H](NC(=O)c1cc(F)c(N(CCBr)CCBr)c(F)c1)C(=O)O`, the half-life was 0.0917 h in [1] and less than 0.0833 h in data set [7]. For the same molecule, the IC50 is 14 µM in data set [2], greater than 4000 µM in [4] and 53 µM in [5]. Also, the K cat in data set [3] is 827 1/S. Moreover, the Differential in data set [6] is on record as greater than 75; in data set [8], greater than 280.

B1: Carboxypeptidase G2 (Pseudomonas aeruginosa (strain ATCC 15692 / PAO1 / 1C / PRS 101 / LMG12228)), Q9I056 (protein)
chain: MHARRLPRLLPLALAFLLSPAAFAADTPAAELLRQAEAERPAYLDTLRQLVAVDSGTGQAEGLGQLSALLAERLQALGAQVRSAPATPSAGDNLVATLDGTGSKRFLLMIHYDTVFAAGSAAKRPFREDAERAYGPGVADAKGGVAMVLHALALLRQQGFRDYGRITVLFNPDEETGSAGSKQLIAELARQQDYVFSYEPPDRDAVTVATNGIDGLLLEVKGRSSHAGSAPEQGRNAILELSHQLLRLKDLGDPAKGTTLNWTLARGGEKRNIIPAEASAEADMRYSDPAESERVLADARKLTGERLVADTEVSLRLDKGRPPLVKNPASQRLAETAQTLYGRIGKRIEPIAMRFGTDAGYAYVPGSDKPAVLETLGVVGAGLHSEAEYLELSSIAPRLYLTVALIRELSAD
As to B1, the Michaelis-Menten constant (Km) in data set [9] amounted to 1.1 µM; in data set [10] it was 2.6 µM; in data set [11], 1.71 µM; in data set [12], 1.18 µM; in [13] it was 3.4 µM; in [14], 2.8 µM. Moreover, the Michaelis-Menten constant (Km) in data set [15] stood at 1.74 µM.
